Shown are actives, neighbours in structure and some others; about 5.1% of the full set was active somewhere.
STAT3 act = increases IL-6 driven STAT3 reporter signal. hit rate 0.91% among 190,000. activation (% of control), % at 5.6 µM. U3A cells, IL-6 STAT3-luciferase reporter, luminescence; 100% = signal with IL-6 EC80 alone;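 active means activation above the screen-wide mean of compound activation plus 3 SD, cut at about 130% in these data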;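 further: 0% = background luminescence of wells with medium and substrate only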
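system = STAT3-luciferase reporter U3A cells | reagent = IL-6 stimulus at 33 ng/mL final | timing = 1 h compound pre-exposure, 6 h IL-6 stimulation, 37 °C | measured by = luminescence | evaluation = % activation versus median of IL-6-stimulated wells | control set = IL-6-only wells as 100% reference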
STAT1 blocker = reduces IFN-gamma driven STAT1 reporter signal | NIH 3T3 STAT1-luciferase reporter, luminescence | inhibition, % at 5.5 µM | hit rate 0.35% among 200,000 | AID 920;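 active means inhibition above a set limit, the mean inhibition across all tested compounds plus 3 SD, cut at about 34% in these data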;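 further: 0% = IFN-gamma with DMSO and 100% = IFN-gamma with 300 µM nifuroxazide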
NF-kB neuron act = raises NF-kB expression in human neuronal cells; fold change at 12.5 µM; NF-kB reporter expression; hits give high values; hit rate 1.6% among 190,000; AID 1239; in the data active means fold change above about 3.3
APP 5'UTR act = activates APP 5'UTR luciferase reporter; SH-SY5Y APP 5'UTR luciferase reporter, luminescence; zero percent = DMSO vehicle wells; hit rate 1% among 190,000; activation, % at 2 µM;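 active means activation above a set limit, based on mean plus 3 SD of controls, cut at about 140% in these data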
STAT1 act = STAT1 signaling activation; NIH 3T3 STAT1-luciferase reporter, IFN-gamma, luminescence; 100% = IFN-gamma alone, no compound; activation (% of control), % at 5.5 µM; hit rate 2.6% among 200,000;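 active means activation above the screen-wide mean activation plus 3 SD, cut at about 130% in these data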;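 further: raw ratio to IFN-gamma control signal so 100% means no change and 0% no light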
STAT3 blocker = reduces IL-6 driven STAT3 reporter signal. U3A cells, IL-6 STAT3-luciferase reporter, luminescence; host cell line lacks STAT1. inhibition, % at 5.5 µM. hit rate 0.89% among 190,000;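 active means inhibition above the mean inhibition across all screened compounds plus 3 SD, cut at about 44% in these data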;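 further: 0% = DMSO only wells and 100% = 100 µM nifuroxazide control wells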
* marks the source's active call; other numbers are inactive results; / = no result shown.

SMILES	STAT3 act	STAT1 blocker	NF-kB neuron act	APP 5'UTR act	STAT1 act	STAT3 blocker
C/C(N)=C(/C#N)C(=O)CSc1cc(C)c2ccccc2n1	108.0	-0.9	/	11.6	101.2	-2.8
O=C(O)Cn1c(O)c(C=Nc2ccccc2)sc1=S	95.8	-1.8	1.14	16.3	101.7	10.5
O=C(Nc1ccccc1C(=O)N1CCOCC1)c1ccc(F)cc1	103.9	0.7	0.94	-1.8	99.4	-7.9
CCOC(=O)c1cc(C(=O)Nc2cccc(C)c2)nn1C	102.8	-39.7	6.75*	129.5	135.4*	-2.1
CC1CCC/C(=C(\C#N)c2nc(-c3cc4ccccc4oc3=O)cs2)C1 (stereo not given)	110.7	-24.7	0.8	148.2*	122.4	-13.0
Cc1nnc(C)n1/N=C/c1ccccc1	105.6	8.2	1.26	-17.2	92.5	-2.4
CC(=O)Nc1ccc(N=NN2CCOCC2)cc1	110.4	-19.1	1.86	11.8	116.6	-10.9
O=C(O)C1CCN(C(=O)COc2ccc(Br)cc2)CC1	94.9	-2.5	1.02	6.4	100.0	8.2
COC(=O)c1ccccc1NC(=S)N(Cc1ccc2c(c1)OCO2)Cc1cc2ccc(OC)cc2[nH]c1=O	104.3	-14.8	0.33	-25.3	113.5	3.9
C=CCNc1nc(Nc2ccccc2F)nc(OCC)n1	112.9	-49.2	2.68	61.3	142.5*	-8.0
O=C(NCCC1=CCCCC1)NC1CCCCC1	100.1	-47.6	4.46*	81.6	143.9*	-0.5
COc1cc(/C=N/N=C(N)N)ccc1OCc1ccc(Cl)cc1	71.8	0.3	1.23	180.1*	98.3	38.6
Cc1[nH]c(=O)[nH]c(=O)c1/C=C/C(=O)OCC(C)C	103.0	1.6	1.01	-8.6	98.6	-8.2
CC1=NN(c2ccccc2)C(=O)C1N=Nc1ccccc1 (stereo not given)	133.4*	-9.7	1.13	94.5	108.7	-38.8
CCCN1CCN(S(=O)(=O)c2ccc(OC)c(Br)c2)CC1	96.1	-11.2	1.32	-4.6	110.3	8.0
Cc1ccc(Cl)c(OCC(=O)Nc2ccc3c(c2)OCCO3)c1	96.7	-25.1	3.84*	159.5*	123.2	8.2
CSc1nc(-c2ccccc2)cn1-c1ccc(NC(C)=O)cc1	113.8	-19.6	2.38	35.0	120.4	-10.8
CC/C(=N\NC(=O)c1csc(C)c1C)c1cccs1	91.6	-42.6	5.16*	79.6	138.1*	12.1
COc1ccc(NC(=O)C=C(C)C)cc1Cl	93.5	-27.4	4.65*	152.7*	125.3	10.6
COc1cccc(CNC(=O)C(c2ccc(Cl)cc2)C(C)C)c1 (stereo not given)	94.0	9.6	1.06	1.4	91.4	7.0
COc1ccc(/C(N)=N/OC(=O)Cc2cccs2)cc1	105.4	-44.1	2.7	64.7	139.3*	-9.2
CCOC(=O)C1CN(S(=O)(=O)c2cccc(C(F)(F)F)c2)c2cc(CC(=O)OC)ccc2O1 (stereo not given)	101.8	-0.1	1.03	3.1	100.1	9.3
Cc1cc(C)cc(OCC(=O)OCC(=O)N2CC(=O)Nc3ccccc32)c1	102.6	0.0	1.67	-11.5	99.3	-0.7
C=CCNc1nc(NCc2ccccc2)c(C#N)c2c1CN(C)CC2	132.9*	-18.8	0.83	5.2	117.2	-34.5
CCn1c(COc2ccc(C)cc2)nnc1SCc1ccc(C#N)cc1	90.0	-1.4	1.04	-8.6	101.3	15.9
SMILES	STAT3 act	STAT1 blocker	NF-kB neuron act	APP 5'UTR act	STAT1 act	STAT3 blocker
N=c1c2c(n(Cc3ccc([N+](=O)[O-])cc3)c3c1CCC3)CCCC2	96.0	4.4	0.74	6.6	96.1	13.4
Cc1cccnc1NC(=S)NCCc1ccccc1	91.8	-34.6	2.09	61.7	130.0*	16.2
Cc1ccc(NC(=O)c2ccc3ccccc3n2)cc1S(=O)(=O)N(C)C	106.0	-35.6	1.41	73.0	134.1*	-6.7
CCOC(=O)c1cc(C(=O)Nc2ccc(C)c(F)c2)nn1C	115.7	-39.6	3.24	69.7	135.4*	-18.5
COc1ccc(NC(=O)Nc2nnc(C(C)C)s2)cc1	97.3	-33.2	2.43	68.9	130.3*	11.8
CCOc1ccc(-c2nc(-c3cccnc3)no2)cc1	67.6	-43.6	6.79*	129.3	140.2*	36.9
COc1ccc(NC(=O)Nc2cccs2)cc1Cl	98.0	-34.2	1.62	74.7	130.2*	13.4
COc1ccc2[nH]c(-c3ccc(C)cc3)cc(=O)c2c1	64.6	-26.6	4.18*	109.1	124.2	39.5
O=C(COC(=O)Cc1ccc(Br)cc1)NC1CCCCCC1	98.7	2.8	1.27	-11.6	95.7	5.2
Nc1nnc(-c2ccc(Cl)c(Cl)c2)s1	87.3	-21.0	1.52	1.2	118.8	17.7
O=C(O)c1ccccc1CSc1nc2ccccc2o1	114.7	-44.3	1.78	29.4	140.5*	-12.6
COc1cc(Cl)cc(/C=C/c2ccc3ccccc3n2)c1OC(C)=O	108.4	7.4	1.06	154.6*	95.1	-13.2
Cc1c(/C(O)=C2/C(=O)C(=O)N(Cc3cccnc3)C2c2cccs2)cnn1-c1ccccc1 (stereo not given)	78.9	-44.4	0.5	141.1*	141.0*	23.8
Cc1cc(C)c(OCCNC(=O)c2ccccc2Sc2ccccc2C#N)c(C)c1	110.1	-0.3	0.65	14.2	100.3	-9.3
CCOc1cc(C(=S)N2CCCCC2)ccc1OCC(=O)NCc1ccccc1	96.2	-1.3	0.96	/	101.2	11.1
O=c1/c(=C\c2ccc(F)cc2)sc2n1CCCN=2	101.1	-52.0	2.36	170.2*	148.8*	-1.7
COc1ccc(C(CC(=O)Nc2nccs2)n2cccc2)cc1 (stereo not given)	110.8	-61.7	4.46*	193.9*	156.0*	-7.7
COc1ccc(NC(=S)c2ccc(N(C)C)cc2)cc1	81.5	-54.5	2.84	135.4*	149.2*	24.6
CNC(=O)NC(=O)C(C)OC(=O)c1c2c(nc3ccccc13)/C(=C/c1cccs1)CC2 (stereo not given)	94.4	-32.3	1.15	17.9	129.5*	1.8
CNc1nnc(-c2cc3ccccc3oc2=O)s1	82.9	-47.1	3.25	101.3	142.7*	20.8
Cc1cccc(/C=N/n2c(-c3cc(-c4ccccc4)n[nH]3)n[nH]c2=S)c1	103.7	0.8	1.15	11.1	99.3	-1.1
CCNc1ccc(P(=O)(c2ccccc2)c2ccccc2)cc1	105.8	-1.6	0.94	8.6	100.2	1.3
Cc1ccc(-c2nnc(CCC(=O)N(C)Cc3nccs3)o2)s1	100.3	-19.9	2.37	10.1	117.2	3.2
COc1cccc(/C=C/C(=O)OCC(=O)Nc2cccc(S(=O)(=O)N3CCOCC3)c2)c1OC	92.8	1.3	0.98	6.5	98.4	13.6
COC(=O)c1sc(NC(=O)c2cc(-c3ccccc3)nc3ccccc23)c(C#N)c1C	61.7	7.2	1.03	-7.5	94.2	48.7*
O=C(OCc1csc(-c2ccccc2)n1)c1ccc(O)cc1	95.2	-52.2	3.29	64.4	149.7*	6.5
CO/N=C(\C(=O)O)c1csc(NN=C(C)C)n1	92.8	6.9	1.16	-6.2	92.0	10.7
